Data from ChEMBL document CHEMBL1275294, “Synthesis and anticancer activity evaluation of 4-thiazolidinones containing benzothiazole moiety” (2010).
Calls of active or inactive are those of the source. The rule behind the calls is not given here.

Tests used:
RPMI-8226 [1] = assay: Anticancer activity against human RPMI8226 cells assessed as cell growth at 10 uM after 48 hrs by SRB assay; format: functional; details: RPMI-8226, 48 h, read-out: Activity
How it was run: (§1)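 NCI primary screen: compound added at a single concentration of 10^-5 M to the human tumor cell line panel, 48 h incubation, end-point by sulforhodamine B protein staining read spectrophotometrically. Result expressed as percent growth of treated cells relative to untreated control cells.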

[2] = Anticancer activity against human NCI60 cells assessed as cell growth at 10 uM after 48 hrs by SRB assay; format: functional; details: NCI60, 48 h, read-out: Activity; how it was run: as §1
NCI60 = assay: Anticancer activity against human NCI60 cells assessed as cell growth inhibition after 48 hrs by SRB assay; format: functional, cell-based
How it was run: (§2)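 NCI full panel of about 60 human tumor cell lines, five 10-fold dilutions from 10^-4 to 10^-8 M, 48 h continuous exposure, SRB protein assay read spectrophotometrically. Percent growth from time-zero, untreated-control and treated absorbances. GI50 is the molar concentration giving 50% net growth inhibition, TGI total inhibition, LC50 50% net cell death. Mean graph midpoints include insensitive lines at the top concentration.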

RXF 393 = assay: Anticancer activity against human RXF393 cells assessed as cell growth at 10 uM after 48 hrs by SRB assay; format: functional; details: RXF 393, 48 h, read-out: Activity; how it was run: as §1
SF-295 [3] = assay: Anticancer activity against human SF295 cells assessed as cell growth at 10 uM after 48 hrs by SRB assay; format: functional; details: SF-295, 48 h, read-out: Activity; how it was run: as §1
BT-549 = assay: Growth inhibition of human BT549 cells after 48 hrs by SRB assay; format: functional; details: BT-549, 48 h; for TGI: read-out: pTGI (converted); how it was run: as §2
[4] = Growth inhibition of human NCI-ADR-RES cells after 48 hrs by SRB assay; format: functional; how it was run: as §2
MCF7 = assay: Growth inhibition of human MCF7 cells after 48 hrs by SRB assay; format: functional; details: MCF7, 48 h; how it was run: as §2
SF-295 [5] = assay: Growth inhibition of human SF295 cells after 48 hrs by SRB assay; format: functional; details: SF-295, 48 h; how it was run: as §2
SNB-19 = assay: Growth inhibition of human SNB19 cells after 48 hrs by SRB assay; format: functional; details: SNB-19, 48 h; how it was run: as §2
SF-539 = assay: Growth inhibition of human SF539 cells after 48 hrs by SRB assay; format: functional; details: SF-539, 48 h; how it was run: as §2
SNB-75 [6] = assay: Anticancer activity against human SNB75 cells assessed as cell growth at 10 uM after 48 hrs by SRB assay; format: functional; details: SNB-75, 48 h, read-out: Activity; how it was run: as §1
NCI-H23 = assay: Growth inhibition of human NCI-H23 cells after 48 hrs by SRB assay; format: functional; details: NCI-H23, 48 h; how it was run: as §2
U-251 = assay: Growth inhibition of human U251 cells after 48 hrs by SRB assay; format: functional; details: U-251, 48 h; for TGI: read-out: pTGI (converted); how it was run: as §2
PC-3 = assay: Growth inhibition of human PC3 cells after 48 hrs by SRB assay; format: functional; details: PC-3, 48 h; how it was run: as §2
HCT-116 = assay: Growth inhibition of human HCT116 cells after 48 hrs by SRB assay; format: functional; details: HCT-116, 48 h; how it was run: as §2
ACHN = assay: Growth inhibition of human ACHN cells after 48 hrs by SRB assay; format: functional; how it was run: as §2
MDA-MB-435 = assay: Growth inhibition of human MDA-MB-435 cells after 48 hrs by SRB assay; format: functional; details: MDA-MB-435, 48 h; how it was run: as §2
HOP-92 [7] = assay: Growth inhibition of human HOP92 cells after 48 hrs by SRB assay; format: functional; details: HOP-92, 48 h; how it was run: as §2
T47D = assay: Growth inhibition of human T47D cells after 48 hrs by SRB assay; format: functional; how it was run: as §2
OVCAR-4 = assay: Growth inhibition of human OVCAR4 cells after 48 hrs by SRB assay; format: functional; details: OVCAR-4, 48 h; how it was run: as §2
UACC-62 = assay: Growth inhibition of human UACC62 cells after 48 hrs by SRB assay; format: functional; details: UACC-62, 48 h; how it was run: as §2
KM12 = assay: Growth inhibition of human KM12 cells after 48 hrs by SRB assay; format: functional; details: KM12, 48 h; how it was run: as §2
HL-60(TB) = assay: Growth inhibition of human HL-60(TB) cells after 48 hrs by SRB assay; format: functional; details: HL-60, 48 h
How it was run: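 NCI 60-cell-line screen, five 10-fold dilutions of the compound, 48-h continuous drug exposure. Cell growth is measured with the sulforhodamine B protein stain and read spectrophotometrically against untreated controls and a time-zero plate (Tz). GI50 is the molar concentration giving 50% net growth inhibition. Values outside the tested range are reported as above or below the extreme concentration.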

LOX IMVI = assay: Growth inhibition of human LOXIMVI cells after 48 hrs by SRB assay; format: functional; how it was run: as §2
SR = assay: Anticancer activity against human SR cells assessed as cell growth at 10 uM after 48 hrs by SRB assay; format: functional; details: read-out: Activity; how it was run: as §1
SNB-75 [8] = assay: Growth inhibition of human SNB75 cells after 48 hrs by SRB assay; format: functional; details: SNB-75, 48 h; how it was run: as §2
DU-145 = assay: Growth inhibition of human DU145 cells after 48 hrs by SRB assay; format: functional; details: DU-145, 48 h; how it was run: as §2
SW-620 = assay: Growth inhibition of human SW620 cells after 48 hrs by SRB assay; format: functional; details: SW-620, 48 h; how it was run: as §2
OVCAR-3 = assay: Growth inhibition of human OVCAR-3 cells after 48 hrs by SRB assay; format: functional; details: OVCAR-3, 48 h; how it was run: as §2
RPMI-8226 [9] = assay: Growth inhibition of human RPMI8226 cells after 48 hrs by SRB assay; format: functional; details: RPMI-8226, 48 h; how it was run: as §2
A498 = assay: Growth inhibition of human A498 cells after 48 hrs by SRB assay; format: functional; details: A498, 48 h; how it was run: as §2
NCI-H226 = assay: Growth inhibition of human NCI-H226 cells after 48 hrs by SRB assay; format: functional; details: NCI-H226, 48 h; how it was run: as §2
SK-MEL-28 = assay: Growth inhibition of human SK-MEL-28 cells after 48 hrs by SRB assay; format: functional; details: SK-MEL-28, 48 h; how it was run: as §2
UO-31 = assay: Anticancer activity against human UO31 cells assessed as cell growth at 10 uM after 48 hrs by SRB assay; format: functional; details: UO-31, 48 h, read-out: Activity; how it was run: as §1
HOP-92 [10] = assay: Anticancer activity against human HOP92 cells assessed as cell growth at 10 uM after 48 hrs by SRB assay; format: functional; details: HOP-92, 48 h, read-out: Activity; how it was run: as §1

Structure (SMILES): CCOC(=O)c1ccc(NC(=O)COc2ccc(Cl)cc2/C=C2\SC(=S)N(Nc3nc4ccccc4s3)C2=O)cc1
- growth at 10 µM (RPMI-8226 [1]): 20%
- growth at 10 µM [2]: 74.7%
- growth inhibition (GI) (NCI60): inactive

Structure (SMILES): COc1cc(/C=C2\SC(=S)N(Nc3nc4ccccc4s3)C2=O)ccc1O
- growth at 10 µM [2]: 97.7%
- growth at 10 µM (RXF 393): -0.71%
- growth inhibition (GI) (NCI60): inactive

Structure (SMILES): Cc1ccc2nc(/N=C3\NC(=O)/C(=C/c4ccc(Cl)cc4)S3)sc2c1
- growth at 10 µM [2]: 56.5%
- growth at 10 µM (SF-295 [3]): 4.01%
- growth inhibition (GI) (NCI60): inactive

Structure (SMILES): CCN(CC)c1ccc(/C=C2\S/C(=N/c3nc4ccc(C)cc4s3)NC2=O)cc1
- growth at 10 µM [2]: 69%
- growth at 10 µM (SF-295 [3]): 22.5%
- growth inhibition (GI) (NCI60): inactive

Structure (SMILES): COc1ccc(NC(=O)COc2ccc(Cl)cc2/C=C2\S/C(=N/c3nc4ccc(C)cc4s3)NC2=O)cc1
- GI50 (BT-549): 6.03 µM
- TGI (BT-549): 27.5 µM
- GI50 [4]: 6.76 µM
- TGI ([4]; read-out: pTGI): > 100 µM
- GI50 (MCF7): 4.27 µM
- TGI (MCF7; read-out: pTGI): > 100 µM
- growth at 10 µM [2]: -36.9%
- GI50 (SF-295 [5]): 3.39 µM
- TGI (SF-295 [5]; read-out: pTGI (converted)): 15.5 µM
- GI50 (SNB-19): 5.5 µM
- TGI (SNB-19; read-out: pTGI (converted)): 25.1 µM
- GI50 (SF-539): 1.78 µM
- TGI (SF-539; read-out: pTGI (converted)): 3.63 µM
- growth at 10 µM (SNB-75 [6]): -86.5%
- GI50 (NCI-H23): 7.76 µM
- TGI (NCI-H23; read-out: pTGI (converted)): 25.1 µM
- GI50 (U-251): 5.01 µM
- TGI (U-251): 20 µM
- GI50 (PC-3): 4.9 µM
- TGI (PC-3; read-out: pTGI): > 100 µM
- growth inhibition (GI) (NCI60): Active
- GI50 (HCT-116): 4.57 µM
- TGI (HCT-116; read-out: pTGI (converted)): 34.7 µM
- GI50 (ACHN): 6.46 µM
- TGI (ACHN; read-out: pTGI (converted)): 66.1 µM
- GI50 (MDA-MB-435): 10 µM
- TGI (MDA-MB-435; read-out: pTGI (converted)): 34.7 µM
- GI50 (HOP-92 [7]): 0.457 µM
- TGI (HOP-92 [7]; read-out: pTGI (converted)): 10.2 µM
- GI50 (T47D): 4.79 µM
- TGI (T47D; read-out: pTGI): > 100 µM
- GI50 (OVCAR-4): 6.03 µM
- TGI (OVCAR-4; read-out: pTGI): > 100 µM
- GI50 (UACC-62): 5.37 µM
- TGI (UACC-62; read-out: pTGI (converted)): 39.8 µM

Structure (SMILES): COc1ccc(NC(=O)COc2ccc(Cl)cc2/C=C2\SC(=S)N(Nc3nc4ccccc4s3)C2=O)cc1
- GI50 (BT-549): 3.02 µM
- TGI (BT-549): 8.91 µM
- GI50 (KM12): 2.24 µM
- TGI (KM12; read-out: pTGI (converted)): 4.9 µM
- GI50 (HL-60(TB)): 2.29 µM
- TGI (HL-60(TB); read-out: pTGI (converted)): 6.92 µM
- growth at 10 µM [2]: 50.4%
- GI50 (LOX IMVI): 1.66 µM
- TGI (LOX IMVI; read-out: pTGI (converted)): 3.24 µM
- GI50 (U-251): 2.95 µM
- TGI (U-251): 9.33 µM
- growth at 10 µM (SR): -71.5%
- GI50 (SNB-75 [8]): 1.58 µM
- TGI (SNB-75 [8]; read-out: pTGI (converted)): 9.55 µM
- growth inhibition (GI) (NCI60): Active
- GI50 (DU-145): 2.09 µM
- TGI (DU-145; read-out: pTGI (converted)): 3.98 µM
- GI50 (SW-620): 2.45 µM
- TGI (SW-620; read-out: pTGI (converted)): 6.31 µM
- GI50 (OVCAR-3): 2 µM
- TGI (OVCAR-3; read-out: pTGI (converted)): 3.72 µM
- GI50 (RPMI-8226 [9]): 5.37 µM
- TGI (RPMI-8226 [9]; read-out: pTGI (converted)): 12.9 µM
- GI50 (A498): 2.57 µM
- TGI (A498; read-out: pTGI (converted)): 5.75 µM
- GI50 (NCI-H226): 2.95 µM
- TGI (NCI-H226; read-out: pTGI (converted)): 6.92 µM
- GI50 (SK-MEL-28): 2.19 µM
- TGI (SK-MEL-28; read-out: pTGI (converted)): 4.47 µM

Structure (SMILES): CCN(CC)c1ccc(/C=C2\SC(=S)N(Nc3nc4ccccc4s3)C2=O)cc1
- growth at 10 µM [2]: 98.5%
- growth inhibition (GI) (NCI60): inactive
- growth at 10 µM (UO-31): 77.3%

Structure (SMILES): COc1ccc(NC(=O)COc2ccc(/C=C3\SC(=S)N(Nc4nc5ccccc5s4)C3=O)cc2OC)cc1
- growth at 10 µM [2]: 107%
- growth inhibition (GI) (NCI60): inactive
- growth at 10 µM (UO-31): 78.6%

Structure (SMILES): COc1ccc(/C=C2\S/C(=N/c3nc4ccc(C)cc4s3)NC2=O)cc1
- growth at 10 µM [2]: 106%
- growth inhibition (GI) (NCI60): inactive
- growth at 10 µM (UO-31): 80.4%

Structure (SMILES): Cc1ccc2nc(/N=C3\NC(=O)/C(=C/c4cc(Cl)ccc4OCC(N)=O)S3)sc2c1
- growth at 10 µM [2]: 91.8%
- growth inhibition (GI) (NCI60): inactive
- growth at 10 µM (HOP-92 [10]): 51.4%
